The text below walks through data of ChEMBL document CHEMBL3227941, “3-Substituted adenines. In vitro enzyme inhibition and antiviral activity” (J Med Chem, 1979).

Active and inactive are the calls of the source. The calls are words filed in the database; no cut-off is given here.

The test system of data set [1] is Rattus norvegicus. The data set is described as follows: Inhibition of dopamine-beta-hydroxylase in Wistar rat assessed as reduction of norepinephrine level in brain at 50 mg/kg, ip after 6 hrs (reference value: 0.67 +/- 0.02 ug/g). Type of data set: functional. The conditions noted are these: route intraperitoneal.
Data set [2] relates to Rattus norvegicus. The data set is described as follows: Inhibition of dopamine-beta-hydroxylase in Wistar rat assessed as reduction of adrenal catecholamine level at 50 mg/kg, ip after 3 hrs assessed per adrenal pair (reference value: 10.6 +/- 0.7 ug). It counts as functional. Particulars: route intraperitoneal.
The subject of data set [3] is Rattus norvegicus. Description: Inhibition of dopamine-beta-hydroxylase in Wistar rat assessed as reduction of norepinephrine level in brain at 50 mg/kg, ip after 3 hrs (reference value: 0.67 +/- 0.02 ug/g). It counts as functional. Particulars: route intraperitoneal.
Data set [4] concerns Rattus norvegicus. Description: Inhibition of dopamine-beta-hydroxylase in Wistar rat assessed as reduction of norepinephrine level in brain at 50 mg/kg, ip after 24 hrs (reference value: 0.67 +/- 0.02 ug/g). It counts as functional. The conditions noted are these: route intraperitoneal.
Data set [5] deals with Rattus norvegicus. Description: Inhibition of dopamine-beta-hydroxylase in Wistar rat assessed as reduction of norepinephrine level in heart at 50 mg/kg, ip after 3 hrs (reference value: 0.55 +/- 0.04 ug/g). It counts as functional. Particulars: route intraperitoneal.
Data set [6] concerns Rattus norvegicus. Description: Inhibition of dopamine-beta-hydroxylase in Wistar rat assessed as reduction of adrenal catecholamine level at 50 mg/kg, ip after 6 hrs assessed per adrenal pair (reference value: 10.6 +/- 0.7 ug). Particulars: route intraperitoneal. Type of data set: functional.
Data set [7] has as its system Rattus norvegicus. The data set is described as follows: Inhibition of dopamine-beta-hydroxylase in Wistar rat assessed as reduction of norepinephrine level in heart at 50 mg/kg, ip after 24 hrs (reference value: 0.55 +/- 0.04 ug/g). Particulars: route intraperitoneal. It counts as functional.
The subject of data set [8] is Rattus norvegicus. The data set is described as follows: Inhibition of dopamine-beta-hydroxylase in Wistar rat assessed as reduction of norepinephrine level in heart at 50 mg/kg, ip after 6 hrs (reference value: 0.55 +/- 0.04 ug/g). The conditions noted are these: route intraperitoneal. Type of data set: functional.
The subject of data set [9] is Rattus norvegicus. Description: Inhibition of dopamine-beta-hydroxylase in Wistar rat assessed as reduction of adrenal catecholamine level at 50 mg/kg, ip after 24 hrs assessed per adrenal pair (reference value: 10.6 +/- 0.7 ug). The conditions noted are these: route intraperitoneal. Type of data set: functional.
A short description of data set [10]: Cytotoxicity against Vaccinia virus infected African green monkey BSC1 cells at 100 ug/ml. It counts as cell-based. The conditions noted are these: chlorocebus aethiops, bsc-1.
The test system of data set [11] is Human alphaherpesvirus 1. The data set is described as follows: Antiviral activity against HSV1 infected in African green monkey BSC-1 cells assessed as inhibition of virus multiplication at 25 ug/ml after 96 hrs by plaque reduction assay. Type of data set: functional. The conditions noted are these: Human alphaherpesvirus 1, BSC-1, 96 h.
Data set [12] relates to Human alphaherpesvirus 1. Description: Antiviral activity against HSV1 infected in African green monkey BSC-1 cells assessed as inhibition of virus multiplication at 12 ug/ml after 96 hrs by plaque reduction assay. Type of data set: functional. The conditions noted are these: Human alphaherpesvirus 1, BSC-1, 96 h.
In data set [13] the target is T1, Dopamine beta-hydroxylase (Bos taurus, UniProt P15101).
T1 sequence (P15101 whole entry): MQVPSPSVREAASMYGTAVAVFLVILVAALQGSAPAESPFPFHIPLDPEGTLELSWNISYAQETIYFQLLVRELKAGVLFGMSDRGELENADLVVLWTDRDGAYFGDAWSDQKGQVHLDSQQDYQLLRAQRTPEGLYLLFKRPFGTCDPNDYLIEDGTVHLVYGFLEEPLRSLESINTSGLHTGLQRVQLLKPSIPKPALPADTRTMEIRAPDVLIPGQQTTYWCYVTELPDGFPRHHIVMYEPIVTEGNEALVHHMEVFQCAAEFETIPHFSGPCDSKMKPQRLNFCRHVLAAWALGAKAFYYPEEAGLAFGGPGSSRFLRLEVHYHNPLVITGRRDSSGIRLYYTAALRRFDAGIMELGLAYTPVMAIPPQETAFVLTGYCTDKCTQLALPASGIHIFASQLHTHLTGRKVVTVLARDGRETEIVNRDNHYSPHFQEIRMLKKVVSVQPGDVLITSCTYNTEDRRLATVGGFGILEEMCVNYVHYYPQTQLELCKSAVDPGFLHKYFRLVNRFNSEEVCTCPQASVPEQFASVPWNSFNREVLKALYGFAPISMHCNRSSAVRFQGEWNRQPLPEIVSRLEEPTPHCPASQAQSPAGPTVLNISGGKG
Description: Inhibition of bovine adrenal medullae dopamine-beta-hydroxylase. The conditions noted are these: read-out: I50 (converted). The arrangement: species or system Adrenal medulla.

Another data set relates to Sus scrofa. The data set is described as follows: Toxicity in Transmissible gastroenteritis virus infected pig at 25 mg/animal administered 3 times per day. Type of data set: organism-based. Particulars: in vivo. Summed up: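 Piglets (4-5 lb), four per treated group with two untreated controls, were given 25 mg/pig three times a day and challenged with virus. Body weight was followed from 24 h after challenge through 48 h, and animals were watched for signs of illness and for deaths.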

Data set [14] relates to Human alphaherpesvirus 1. Description: Antiviral activity against HSV1 infected in mouse assessed as assessed as protection against viral infection. Type of data set: functional, organism-based.
Data set [15] relates to Vaccinia virus. Description: Antiviral activity against Vaccinia virus infected in African green monkey BSC-1 cells assessed as inhibition of virus multiplication at 25 ug/ml after 96 hrs by plaque reduction assay. Particulars: Orthopoxvirus vaccinia, BSC-1, 96 h. It counts as functional.
The test system of data set [16] is Human alphaherpesvirus 1. Description: Antiviral activity against HSV1 infected in African green monkey BSC-1 cells assessed as inhibition of virus multiplication at 50 ug/ml after 96 hrs by plaque reduction assay. It counts as functional. Particulars: Human alphaherpesvirus 1, BSC-1, 96 h.
Data set [17] concerns Vaccinia virus. The data set is described as follows: Antiviral activity against Vaccinia virus infected in African green monkey BSC-1 cells assessed as inhibition of virus multiplication at 50 ug/ml after 96 hrs by plaque reduction assay. It counts as functional. The conditions noted are these: Orthopoxvirus vaccinia, BSC-1, 96 h.
The test system of data set [18] is Vaccinia virus. The data set is described as follows: Antiviral activity against Vaccinia virus infected in African green monkey BSC-1 cells assessed as inhibition of virus multiplication at 3 ug/ml after 96 hrs by plaque reduction assay. It counts as functional. Particulars: Orthopoxvirus vaccinia, BSC-1, 96 h.
In data set [19] the test system is Vaccinia virus. The data set is described as follows: Antiviral activity against Vaccinia virus infected in African green monkey BSC-1 cells assessed as inhibition of virus multiplication at 12 ug/ml after 96 hrs by plaque reduction assay. Particulars: Orthopoxvirus vaccinia, BSC-1, 96 h. Type of data set: functional.
For data set [20], the system named is Vaccinia virus. Description: Antiviral activity against Vaccinia virus infected in mouse assessed as assessed as protection against viral infection. Type of data set: functional, organism-based. The conditions noted are these: Orthopoxvirus vaccinia.
For data set [21], the system named is Human alphaherpesvirus 1. The data set is described as follows: Antiviral activity against HSV1 infected in African green monkey BSC-1 cells assessed as inhibition of virus multiplication at 6 ug/ml after 96 hrs by plaque reduction assay. It counts as functional. Particulars: Human alphaherpesvirus 1, BSC-1, 96 h.
Data set [22] deals with Transmissible gastroenteritis virus. Description: Antiviral activity against Transmissible gastroenteritis virus infected in pig at 25 mg/animal administered 3 times per day. Type of data set: functional, organism-based. Summed up: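 Piglets weighing 4-5 lb dosed at 25 mg/pig three times daily and challenged with virus. Weight and survival monitored against untreated controls over 72 h.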

Data set [23] concerns Vaccinia virus. The data set is described as follows: Antiviral activity against Vaccinia virus infected in African green monkey BSC-1 cells assessed as inhibition of virus multiplication at 6 ug/ml after 96 hrs by plaque reduction assay. Type of data set: functional. The conditions noted are these: Orthopoxvirus vaccinia, BSC-1, 96 h.
A short description of data set [24]: Cytotoxicity against HSV1 infected African green monkey BSC1 cells at 50 ug/ml. The conditions noted are these: chlorocebus aethiops, bsc-1. It counts as cell-based.
The nature of data set [25]: Cytotoxicity against Vaccinia virus infected African green monkey BSC1 cells at 50 ug/ml. It counts as cell-based. The conditions noted are these: chlorocebus aethiops, bsc-1.
Data set [26] in a line: Cytotoxicity against HSV1 infected African green monkey BSC1 cells at 25 ug/ml. Type of data set: cell-based. Particulars: chlorocebus aethiops, bsc-1.
Data set [27] is described as follows: Cytotoxicity against Vaccinia virus infected African green monkey BSC1 cells at 25 ug/ml. Type of data set: cell-based. Particulars: chlorocebus aethiops, bsc-1.

As for `Br.CCCCCn1cnc(N)c2ncnc1-2.Cl`, the Activity in the data set with Rattus norvegicus [1] was determined as 0.62 µg/g; in the data set on Rattus norvegicus [2], 14.1 µg; in the data set with Rattus norvegicus [3], 0.65 µg/g; in the data set with Rattus norvegicus [4], 0.62 µg/g; with Rattus norvegicus [5] it was 0.59 µg/g; in the data set on Rattus norvegicus [6], 12.1 µg. Further, the Activity came out at 0.56 µg/g in the data set on Rattus norvegicus [7], 0.57 µg/g with Rattus norvegicus [8] and 11.3 µg with Rattus norvegicus [9].

`Nc1ncn(Cc2ccccc2Br)c2ncnc1-2`: the Activity entry (in [10]; in the data set on Sus scrofa) was “Toxic” each time. The inhibition at 25 µg/mL with Human alphaherpesvirus 1 [11] and in the data set with Vaccinia virus [15] was 100% throughout. Also, the figures for the inhibition at 12 µg/mL with Human alphaherpesvirus 1 [12] and in the data set on Vaccinia virus [19] were 100% and 34%, respectively. Besides, the IC50 in [13] was 658 µM. Also, the outcome (in the data set on Human alphaherpesvirus 1 [14]; with Vaccinia virus [20]; in [22]) was inactive. Also, the inhibition at 50 µg/mL in the data set on Human alphaherpesvirus 1 [16] and in the data set with Vaccinia virus [17] was 100% throughout. Further, the inhibition at 3 µg/mL with Vaccinia virus [18] stood at 0%. Moreover, the inhibition at 6 µg/mL with Human alphaherpesvirus 1 [21] was 71%; in the data set on Vaccinia virus [23], 0%.

As to `Cc1ccc(Cn2cnc(N)c3ncnc2-3)cc1C`, the Activity result in data set [10], in data set [24], in [25], in data set [26] and in data set [27] was “Toxic” each time. Moreover, the inhibition at 12 µg/mL in the data set with Human alphaherpesvirus 1 [12] came out at 42%; in the data set with Vaccinia virus [19], 0%. In addition, the IC50 in data set [13] is 79 µM. Besides, the inhibition at 3 µg/mL in the data set on Vaccinia virus [18] is 0%. Besides, the inhibition at 6 µg/mL with Human alphaherpesvirus 1 [21] and in the data set on Vaccinia virus [23] was 0% throughout.
